VLA-4 inh – inhibition in a human VLA-4 binding assay. P13612. VLA-4 expressing cells, ligand binding flow cytometry. inhibition, % (about 7 µM as worked out from the volumes in the protocol). 330,000 compounds, 0.2% hits; in the data active = inhibition above about 50%
GASC-1 inh – human JMJD2C demethylase inhibition; Q9H3R0; GST-JMJD2C(1-420) H3K9me3 demethylation, DELFIA europium; inhibition, % at 2.35 µM; 330,000 compounds, 0.069% hits;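 active = more than half of a compound's replicate wells show inhibition beyond 50%, single wells judged on their own value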;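 also: signal counts dimethyl H3K9 product captured on neutravidin plate; 0% = median of DMSO wells and 100% = 0.3 times that DMSO median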
Arr AP2 block – human beta-arrestin and AP2 interaction inhibition | FITC-arrestin peptide / GST-AP2 beads, flow cytometry; AP2 beta2 appendage carries R879A mutation | inhibition, % at 10 µM | 340,000 compounds, 0.31% hits;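 active = inhibition above a set limit, near 3 SD of compounds lacking own fluorescence, cut at about 54% in these data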;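 also: plate controls were DMSO wells for no effect and 5 µM unlabelled arrestin peptide for full effect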
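Assay system: GST-AP2 R879A bound to glutathione beads, E. coli-expressed; Medium: PBS with 0.05% Tween 20 and 0.1% BSA; Also added: fluorescein-tagged arrestin peptide at 50 nM final; Timing: 12 min plus 1 h, RT; Measured by: flow cytometry, FL1 (488/535 nm); Evaluation: percent drop in bead-associated FITC signal.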
pCIP destab – lowers stability of the mouse p/CIP coactivator protein. F442A p/CIP-EGFP cells, EGFP fluorescence, 16 h. 290,000 compounds, 0.01% hits. decrease of EGFP signal, % at 10 µM. Q05BA5;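 active = EGFP signal decrease of at least 30% at 10 µM or well 3 SD below plate mean, unless failing retest; inactive = the rest, including hits failing retest or dose response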
VLA-4 allo CP – human VLA-4 allosteric modulation in cherry picked compounds | inhibition, % at 6.7 µM | shares compounds with VLA-4 inh | 1,300 compounds, 2% hits | U937 cells, HUTS-21 LIBS mAb binding, flow cytometry; LDV ligand present at threefold Kd | AID 2813; in the data active = inhibition above about 40%;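 also: 0% = ligand without compound and 100% = no ligand background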
Arr-AP2 CP1 – human beta-arrestin and AP2 interaction inhibition, cherry pick. inhibition, % at 10 µM. GST-AP2 beads, FITC arrestin peptide binding, flow cytometry; GST-fused beta2-adaptin appendage, R879A mutant. 1,300 compounds, 2% hits. shares compounds with Arr AP2 block;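 active = inhibition above a set limit, roughly 3 SD of non-fluorescent compound noise, cut at about 38% in these data; inactive = inhibition at or below that limit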;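 also: loss of bead fluorescence from 50 nM FITC arrestin peptide bound to appendage; 0% = negative control wells and 100% = excess unlabelled arrestin peptide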
GST-FITC bead – counter-screen for beta-arrestin AP2 inhibitors: GST-GSH bead binding. shares compounds with Arr AP2 block. GST-fluorescein binding to GSH beads, fluorescence. inhibition, % at 10 µM. 1,300 compounds, 2% hits;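 active = inhibition above 50%, about 3 SD of the inhibition seen with non-fluorescent compounds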;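 also: fluorescein maleimide labelled GST captured on 4 micron glutathione beads; higher means more loss of bead fluorescence from quenching or blocked binding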
An asterisk follows results filed as active; x = no result given. Only some compounds are listed: those with a hit (about 0.57% of all), similar ones and a draw of the others.

SMILES	VLA-4 inh	GASC-1 inh	Arr AP2 block	pCIP destab	VLA-4 allo CP	others
Cc1ccc(C)c(NC(=O)CSc2nnc(C)c(=O)n2N)c1	12.0	13.4	3.7	-6.0	x
CCOc1ccc(S(=O)(=O)N2CCN(CC)CC2)cc1NC(=O)c1ccccc1F	-2.4	-11.5	1.1	-6.4	x	Arr-AP2 CP1=6.5;GST-FITC bead=1.6
Cc1cccc(C)c1NC(=O)Cn1cc(C=O)c2ccccc21	4.8	1.4	1.7	-5.2	8.1
O=C(O)CCC(=O)Nc1ccc(S(=O)(=O)Nc2nccs2)cc1	56.5*	-29.9	15.8	2.8	-3.0
O=c1c2[nH]c3cccc(Cl)c3c2ncn1CC1CCCO1 (stereo not drawn)	-20.9	5.4	2.2	-7.2	9.0
CNS(=O)(=O)c1cccc(C(=O)OCC(=O)NC2CCCC(C)C2C)c1 (stereo not drawn)	-12.1	-3.9	8.4	x	-1.1
COC(=O)CSc1nc(N)nc(C)c1Br	11.2	-5.5	56.0*	-4.5	x	Arr-AP2 CP1=-13.0;GST-FITC bead=-3.0
CC(NC(=O)c1cc(S(=O)(=O)N2CCOCC2)ccc1N1CCCC1)c1ccc(Cl)c(Cl)c1 (stereo not drawn)	-3.9	-4.9	-6.7	x	x	Arr-AP2 CP1=13.3;GST-FITC bead=-0.9
O=C(CNC(=O)c1ccc(-c2ccccc2)cc1)OCc1c(Cl)cccc1Cl	52.5*	2.2	4.1	-7.4	6.2
COc1ccc(-c2sc3ccccc3c2-c2ccc(OCCN3CCCCC3)cc2)cc1	6.3	-0.4	9.0	x	6.7
O=C(COc1ccc(S(=O)(=O)N2CCCCC2)cc1)NCc1ccncc1	-1.8	-10.3	18.6	-6.2	x
CCN(CC(=O)Nc1ccc(OC)cc1)C(=O)Cc1cccs1	4.5	-1.9	55.5*	x	x	Arr-AP2 CP1=-2.7;GST-FITC bead=-4.5
COc1ccccc1NC(=O)Nc1cnccn1	54.1*	-3.0	16.7	-6.9	-0.1	Arr-AP2 CP1=23.0;GST-FITC bead=-1.4
O=CN1CCN(S(=O)(=O)c2ccc(Cl)c(C(=O)O)c2)CC1	11.4	-7.6	0.9	-0.2	x
Cc1cc(C)nc(NS(=O)(=O)c2ccc(Br)cc2)n1	14.1	-7.4	-13.2	-7.5	-4.9
COc1ccc2c(c1)[nH]c1c(=O)n(Cc3ccco3)cnc12	11.4	-5.6	7.0	-12.7	x
COc1ccc(-c2nnc(SCc3ccccc3F)o2)cc1OC	94.7*	0.8	84.3*	-1.2	5.4	Arr-AP2 CP1=22.3
COc1ccc(-c2sc3ccc(N4CCOCC4)cc3c2-c2ccc(OC)c(F)c2)cc1	14.5	0.6	-1.6	4.1	x
Cc1nc2cc(-c3ccc(Cl)cc3)nn2c(C)c1CCC(=O)NCc1ccco1	52.3*	-3.5	3.3	-10.1	17.6
Cc1c(Cl)cccc1NC(=O)Nc1cnccn1	2.9	-32.6	-0.9	-12.7	x	Arr-AP2 CP1=-6.4;GST-FITC bead=3.1
Cc1cc(C)nc(NS(=O)(=O)c2ccc(N)cc2)n1	15.7	7.9	2.6	2.7	0.0
COc1cc2c(cc1NC(=O)CN(C)Cc1cccc(OC)c1OC)oc1ccccc12	11.1	-3.8	-7.0	-2.3	x	Arr-AP2 CP1=-1.5;GST-FITC bead=1.0
N#CC(=C1CCCC1)c1nc(-c2ccccc2O)cs1	14.2	-7.2	18.8	-2.2	x
CCn1c(SCC(=O)Nc2nc(C)cs2)nnc1-c1ccncc1	6.8	54.3*	-1.4	-6.5	x
CCc1ccc([C@H]2C(C(=O)O)=C[C@@H](CC3CCCC3)N2S(=O)(=O)c2ccc(C)cc2)cc1	26.7	x	-16.7	x	8.1
O=C1C2C3C=CC(c4ccccc4)(C2C(=O)N1c1cccc(Cl)c1)C1C(=O)N(c2cccc(Cl)c2)C(=O)C31 (stereo not drawn)	56.9*	-9.1	60.5*	-5.4	6.2	Arr-AP2 CP1=5.1;GST-FITC bead=-7.8
Cc1ccc(OCCC(=O)Nc2ccc3c(c2)OCO3)cc1	0.0	-1.4	7.3	x	x	Arr-AP2 CP1=1.3;GST-FITC bead=-6.4
COc1ccc(C(=O)Nc2ccc3nc(N4CCOCC4)sc3c2)cc1OC	-1.8	3.3	-8.2	x	x

Source: PubChem (several laboratories)
